# Results taken from ChEMBL document CHEMBL3046036, “Bioactivity of the fungal metabolite (8R,16R)-(-)-pyrenophorin on graminaceous plants” (J Agric Food Chem, 2005).
# Activity calls are given as the source filed them. The rule behind the calls is not given here.
# How the values were obtained:
# Triticum aestivum [1] = test: Inhibition of Triticum aestivum (wheat) root growth at 20 degC and 12 hr photoperiod at 31 to 50 uM; assay type: functional, organism-based
# Triticum aestivum [2] = test: Inhibition of Triticum aestivum (wheat) seed germination at 20 degC at 70 uM (reference value: 0%); assay type: functional
# Triticum aestivum [3] = test: Inhibition of Triticum aestivum (wheat) seed germination at 20 degC at 60 uM (reference value: 0%); assay type: functional
# Avena fatua [4] = test: Inhibition of Avena fatua seed germination at 20 degC at 640 uM (reference value: 0%); assay type: functional
# Avena sativa [5] = test: Inhibition of Avena sativa seed germination at 20 degC at 100 uM (reference value: 0%); assay type: functional
# Avena sterilis [6] = test: Inhibition of Avena sterilis seed germination at 20 degC at 80 uM (reference value: 0%); assay type: functional
# Avena sterilis [7] = test: Inhibition of Avena sterilis seed germination at 20 degC at 100 uM (reference value: 0%); assay type: functional
# Triticum aestivum [8] = test: Enhancement of Triticum aestivum (wheat) root growth at 20 degC and 12 hr photoperiod at 10 to 30 uM; assay type: functional, organism-based
# Outline: (§1)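 Pregerminated seeds were exposed in tubes to aqueous metabolite and kept in a growth chamber at 20 °C with a 12-h photoperiod. Main root length was measured after 120 h.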
# Avena fatua [9] = test: Inhibition of Avena fatua seed germination at 20 degC at 60 uM (reference value: 0%); assay type: functional
# Avena sterilis [10] = test: Inhibition of Avena sterilis seed germination at 20 degC at 320 uM (reference value: 0%); assay type: functional
# Hordeum vulgare [11] = test: Inhibition of Hordeum vulgare (barley) seed germination at 20 degC at 90 uM (reference value: 0%); assay type: functional
# Avena sativa [12] = test: Inhibition of Avena sativa seed germination at 20 degC at 70 uM (reference value: 0%); assay type: functional
# Avena fatua [13] = test: Inhibition of Avena fatua seed germination at 20 degC at 80 uM (reference value: 0%); assay type: functional
# Avena fatua [14] = test: Inhibition of Avena fatua seed germination at 20 degC at 100 uM (reference value: 0%); assay type: functional
# Avena fatua [15] = test: Inhibition of Avena fatua root growth at 20 degC and 12 hr photoperiod at > 51 uM; assay type: functional, organism-based; outline: as §1
# Avena sativa [16] = test: Inhibition of Avena sativa root growth at 20 degC and 12 hr photoperiod at > 51 uM; assay type: functional, organism-based; outline: as §1
# Avena sativa [17] = test: Inhibition of Avena sativa seed germination at 20 degC at 60 uM (reference value: 0%); assay type: functional
# Triticum aestivum [18] = test: Inhibition of Triticum aestivum (wheat) seed germination at 20 degC at 320 uM (reference value: 0%); assay type: functional
# Avena sativa [19] = test: Inhibition of Avena sativa seed germination at 20 degC at 640 uM (reference value: 0%); assay type: functional
# Avena sativa [20] = test: Enhancement of Avena sativa root growth at 20 degC and 12 hr photoperiod at 10 to 30 uM; assay type: functional, organism-based; outline: as §1
# Avena sterilis [21] = test: Inhibition of Avena sterilis root growth at 20 degC and 12 hr photoperiod at > 51 uM; assay type: functional, organism-based; outline: as §1
# Hordeum vulgare [22] = test: Phytotoxicity against Hordeum vulgare (barley) root growth at 20 degC and 12 hr photoperiod at 1000 uM; assay type: organism-based; conditions: in vivo
# Avena sativa [23] = test: Phytotoxicity against Avena sativa root growth at 20 degC and 12 hr photoperiod at 1000 uM; assay type: organism-based; conditions: in vivo
# Avena sterilis [24] = test: Inhibition of Avena sterilis root growth at 20 degC and 12 hr photoperiod at 31 to 50 uM; assay type: functional, organism-based; outline: as §1
# Avena fatua [25] = test: Enhancement of Avena fatua root growth at 20 degC and 12 hr photoperiod at 10 to 30 uM; assay type: functional, organism-based; outline: as §1
# Avena sterilis [26] = test: Enhancement of Avena sterilis root growth at 20 degC and 12 hr photoperiod at 10 to 30 uM; assay type: functional, organism-based; outline: as §1
# Triticum aestivum [27] = test: Inhibition of Triticum aestivum (wheat) seed germination at 20 degC at 10 to 50 uM (reference value: 0%); assay type: functional
# Hordeum vulgare [28] = test: Enhancement of Hordeum vulgare (barley) root growth at 20 degC and 12 hr photoperiod at 10 to 30 uM; assay type: functional, organism-based; outline: as §1
# Avena fatua [29] = test: Inhibition of Avena fatua seed germination at 20 degC at 70 uM (reference value: 0%); assay type: functional
# Avena sativa [30] = test: Inhibition of Avena sativa root growth at 20 degC and 12 hr photoperiod at 31 to 50 uM; assay type: functional, organism-based; outline: as §1
# Hordeum vulgare [31] = test: Inhibition of Hordeum vulgare (barley) seed germination at 20 degC at 70 uM (reference value: 0%); assay type: functional
# Avena fatua [32] = test: Phytotoxicity against Avena fatua root growth at 20 degC and 12 hr photoperiod at 1000 uM; assay type: organism-based; conditions: in vivo
# Hordeum vulgare [33] = test: Inhibition of Hordeum vulgare (barley) root growth at 20 degC and 12 hr photoperiod at > 51 uM; assay type: functional, organism-based; outline: as §1
# Avena fatua [34] = test: Inhibition of Avena fatua seed germination at 20 degC at 320 uM (reference value: 0%); assay type: functional
# Avena fatua [35] = test: Inhibition of Avena fatua seed germination at 20 degC at 10 to 50 uM (reference value: 0%); assay type: functional
smiles,measurement,setting,value
"C[C@@H]1CCC(=O)/C=C/C(=O)O[C@H](C)CCC(=O)/C=C/C(=O)O1 [(8R,16R)-(-)-pyrenophorin]",inhibition,Triticum aestivum [1],inactive
same,inhibition at 70 µM,Triticum aestivum [2],67.8%
same,inhibition at 60 µM,Triticum aestivum [3],12.4%
same,inhibition at 640 µM,Avena fatua [4],100%
same,inhibition at 100 µM,Avena sativa [5],93.5%
same,inhibition at 80 µM,Avena sterilis [6],84.4%
same,inhibition at 100 µM,Avena sterilis [7],96.8%
same,Activity,Triticum aestivum [8],Active
same,inhibition at 60 µM,Avena fatua [9],12.5%
same,inhibition at 320 µM,Avena sterilis [10],100%
same,inhibition at 90 µM,Hordeum vulgare [11],88.2%
same,inhibition at 70 µM,Avena sativa [12],71.5%
same,inhibition at 80 µM,Avena fatua [13],82%
same,inhibition at 100 µM,Avena fatua [14],95.3%
same,inhibition,Avena fatua [15],Active
same,inhibition,Avena sativa [16],Active
same,inhibition at 60 µM,Avena sativa [17],14.5%
same,inhibition at 320 µM,Triticum aestivum [18],98%
same,inhibition at 640 µM,Avena sativa [19],100%
same,Activity,Avena sativa [20],Active
same,inhibition,Avena sterilis [21],Active
same,Activity,Hordeum vulgare [22],Non-toxic
same,Activity,Avena sativa [23],Non-toxic
same,inhibition,Avena sterilis [24],inactive
same,Activity,Avena fatua [25],Active
same,Activity,Avena sterilis [26],Active
same,inhibition (INH),Triticum aestivum [27],0%
same,Activity,Hordeum vulgare [28],Active
same,inhibition at 70 µM,Avena fatua [29],69.9%
same,inhibition,Avena sativa [30],inactive
same,inhibition at 70 µM,Hordeum vulgare [31],67.5%
same,Activity,Avena fatua [32],Non-toxic
same,inhibition,Hordeum vulgare [33],Active
same,inhibition at 320 µM,Avena fatua [34],100%
same,inhibition (INH),Avena fatua [35],0%
